Source: paper PMC3680370 (Journal of medicinal chemistry, 2012)

Columns and labels:
[1] = system: primary cortical cultured neurons; experiment: Transient OGD followed by reoxygenation in primary neuronal cultures; type: cell-based, rat; conditions: for neuroprotection against OGD: primary neurons, 50 μM
In short: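 Cortical neurons came from E17 Sprague Dawley rat embryos. They were plated at 3×10^5 cells/cm2 on poly-L-lysine, then kept in serum-free neurobasal/B27 medium. On day 8–10, cultures had 2 h OGD at 37°C (95% N2/5% CO2) in deoxygenated, glucose-free HEPES-buffered salt solution, pH 7.4. They then had 24 h normoxic reoxygenation in fresh medium. Test compound (50 μM) was present throughout. Viability was read by MTT, death by LDH.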

[2] = system: rat primary cortical neurons; experiment: NMDA induced cytotoxicity in primary neurons; type: cell-based; conditions: NMDA 100 μM; compounds 50 μM
[3] = system: primary cortical cultures; type: cell-based, rat; conditions: drug 50 μM; for effect of GABAA blockade by picrotoxin on neuroprotection: picrotoxin 100 μM added 1 h before glutamate 100 μM, MTT at 24 h
In short: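 Cortical neurons from E17 Sprague Dawley rat embryos, plated at 3×10^5 cells/cm2 on poly-L-lysine and switched to serum-free neurobasal/B27 at 24 h, were used at 10–11 DIV. Picrotoxin 100 μM was given 1 h before glutamate 100 μM, or omitted in a parallel run. Test compound or muscimol (50 μM final) followed 1 h after glutamate. MTT survival at 24 h was normalised to vehicle controls; mean ± SEM, n=6.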

[4] = Brain bioavailability by LC-MS/MS; type: in vivo; conditions: mice, 20 min after i.p. administration; for MZ metabolite in the brain after NO-chimera administration: metabolite 22a from 32a, 26 from 28
In short: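 Male C57BL/6 mice (8–10 weeks, 20–25 g) got one i.p. dose of 4.5 μmol/kg, equimolar with the parent methylthiazole, at 0.1 ml/25 g; four mice per drug. Brains were taken 20 min post-dose and extracted with cold acetonitrile/MeOH (1:1) plus internal standard. After homogenising, 4°C centrifugation and re-extraction, extracts were cleared at −20°C and dried under N2. Analytes were measured by C18 HPLC (formic acid gradient).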

SH-SY5Y cell cultures = experiment: Excitotoxic insults; type: cell-based, human; conditions: excitotoxic insults including glutamate, NMDA, OGD; data not shown
rabbits = conditions: cited from earlier work
[5] = system: rats with cognitive deficits in the cholinergic systems of the basal forebrain; conditions: cited from earlier work
[6] = Stability of NO-chimera in neutral phosphate buffer; type: physicochemical; conditions: for stability in phosphate buffer: phosphate buffer 100 mM, pH 7.4, room temperature, HPLC-UV or LC-MS
In short: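 NO-chimeras were incubated in 100 mM phosphate buffer, pH 7.4, at room temperature in the HPLC autosampler. Aliquots were injected repeatedly, at intervals set by each compound's stability (about 7 or 67 min). Analysis used reverse-phase C18 HPLC with UV at 254 nm and a water/methanol vs acetonitrile gradient with 0.1% formic acid. Percent remaining was the parent:internal-standard peak-area ratio over the time-zero value.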

4-Butyl-1-[(4-methyl-5-thiazolyl)phenylmethyl]-1H-1,2,3-triazole [5a]
% normalized to CMZ after OGD ([1]; test compounds 50 μM during 2-hour OGD and 24-hour reoxygenation, MTT assay at 24 h normalized to vehicle (0% survival) and CMZ (100% survival), mean ± SEM (n=6)): 26.8 ± 5.2%

Cc1ncsc1C(c1ccccc1)n1cc(-c2cccnc2)nn1 (centres unmarked) [5d, 3-[1-[(4-methyl-5-thiazolyl)phenylmethyl]-1H-1,2,3-triazol-4-yl]pyridine]
neuroprotection against NMDA induced cytotoxicity [2]: excellent neuroprotectant | neuroprotection against OGD [1]: excellent neuroprotectant

Cc1ncsc1C(CO)c1ccccc1 (stereo not drawn) [22a, β-phenyl-4-methyl-5-thiazoleethanol]
effect of GABAA blockade by picrotoxin on neuroprotection [3]: mirrored that by muscimol

Cc1ncsc1C(CO[N+](=O)[O-])c1ccccc1 (stereo not drawn) [32a, β-phenyl-(4-methyl-5-thiazolyl)ethane-1-nitrate]
brain bioavailability of NO-chimera [4]: good brain bioavailability | MZ metabolite in the brain after NO-chimera administration [4]: observed in the brain

Cc1ncsc1CCCl [CMZ, clomethiazole, reference compound]
neuroprotection against NMDA induced cytotoxicity [2]: inhibited reproducibly | neuroprotection in SH-SY5Y cells (SH-SY5Y cell cultures): did not produce robust and reproducible neuroprotection

Cc1ncsc1CCO [HMZ, 5-(2-hydroxyethyl)-4-methylthiazole]
anticonvulsant activity (rabbits): anticonvulsant agent

Cc1ncsc1CCO[N+](=O)[O-] [compound 1]
learning and memory [5]: significantly improved learning and memory

Cc1ncsc1C(c1ccccc1)n1cc(-c2cncc(O)c2)nn1 (centres unmarked) [compound 16, 5-[1-[(4-Methyl-5-thiazolyl)phenylmethyl]-1H-1,2,3-triazol-4-yl]-3-pyridinol]
neuroprotection against OGD [1]: retained neuroprotective efficacy comparable to CMZ

Cc1ncsc1C(CO)n1cc(-c2cccnc2)nn1 (stereo not drawn) [compound 26, [1-[β-(4-Methyl-5-thiazolyl)ethanol]-4-(3-pyridinyl)]-1H-1,2,3-triazole]
effect of GABAA blockade by picrotoxin on neuroprotection [3]: intermediate neuroprotective mechanisms

Cc1ncsc1C(CO[N+](=O)[O-])n1cc(-c2cccnc2)nn1 (stereo not drawn) [compound 28, β-(4-methyl-5-thiazolyl)-[4-(3-pyridinyl)-1H-1,2,3-Triazole-1-ethane]-1-nitrate]
stability in phosphate buffer [6]: stability over 5 days at room temperature | MZ metabolite in the brain after NO-chimera administration [4]: readily detected

Cc1ncsc1C(CO[N+](=O)[O-])n1nncc1-c1cccnc1 (stereo not drawn) [compound 29, β-(4-methyl-5-thiazolyl)-[5-(3-pyridinyl)-1H-1,2,3-Triazole-1-ethane]-1-nitrate]
stability in phosphate buffer [6]: stability over 5 days at room temperature

Cc1ncsc1C(Cc1ccccc1)O[N+](=O)[O-] (stereo not drawn) [compound 33, α-(Phenylmethyl)-(4-methyl-5-thiazolyl)methanenitrate]
stability in phosphate buffer [6]: stability over 5 days at room temperature

Cc1ncsc1C(OC(=O)C1(CO[N+](=O)[O-])CC1)c1ccccc1 (centres unmarked) [compound 36, [1-[(nitrooxy)methyl]cyclopropanecarboxyl]-[(4-methyl-5-thiazolyl)phenylmethyl] ester]
half-life ([6]; phosphate buffer, pH 7.4): ~30 min

Cc1ncsc1C(OCCOCCO[N+](=O)[O-])c1ccccc1 (centres unmarked) [compound 40, 1-nitrooxy-2-[2-[(4-methyl-5-thiazolyl)phenylmethoxy]ethoxy]ethane]
stability in phosphate buffer [6]: stability over 5 days at room temperature

Cc1ncsc1C(OCCOCCO)c1ccccc1 (centres unmarked) [compound 41, [2-[(4-methyl-5-thiazolyl)phenylmethoxy]ethoxy]ethanol]
effect of GABAA blockade by picrotoxin on neuroprotection [3]: intermediate neuroprotective mechanisms

Cc1ncsc1C(NC(=O)OCCCCO[N+](=O)[O-])c1ccccc1 (centres unmarked) [compound 43, N-[(4-Methyl-5-thiazolyl)phenylmethyl]-[4-(nitrooxy)butyl] carbamate]
stability in phosphate buffer [6]: stable

Cc1ncsc1C(NC(=O)C1(CO[N+](=O)[O-])CC1)c1ccccc1 (centres unmarked) [compound 44, N-[(4-methyl-5-thiazolyl)phenylmethyl]-1-[(nitrooxy)methyl]cyclopropanecarboxamide]
stability in phosphate buffer [6]: stable

NCc1cc(O)no1 [muscimol, Muscimol, reference compound]
neuroprotection against glutamate toxicity ([3]; glutamate 100 μM, 24 h, MTT): effective neuroprotection | effect of GABAA blockade by picrotoxin on neuroprotection [3]: lost and reversed
